Data published in ChEMBL document CHEMBL1149289, “Synthesis and antibacterial activity of new poly-S-lysine-porphyrin conjugates” (J Med Chem, 2004).

Assays:
Staphylococcus aureus [1] = assay: Logarithmic survival of methicillin-resistant Staphylococcus aureus 110 at 1 uM after 10 mins and irradiated with white light at the fluence rate of 50 mW/cm2 for 30 mins relative to control; type: functional; conditions: light or radiation study
How it was run: (§1)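 MRSA 110 grown aerobically at 37 °C on BHA. Stationary-phase cells were taken into BHI, washed twice in PBS and diluted to OD650 ~0.7 (10^8 to 10^9 cells/mL). Suspensions were held with photosensitizer for 10 min in the dark at room temperature, then given white light for 30 min. Cells were serially diluted, plated on BHA and counted after 16–20 h at 37 °C. Survival = cfu ÷ cfu of photosensitizer-free controls.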

Staphylococcus aureus [2] = assay: Logarithmic survival of methicillin-resistant Staphylococcus aureus 110 at 2.5 uM after 10 mins and irradiated with white light at the fluence rate of 50 mW/cm2 for 30 mins relative to control; type: functional; conditions: light or radiation study; how it was run: as §1
Staphylococcus aureus [3] = assay: Logarithmic survival of methicillin-resistant Staphylococcus aureus 110 at 5 uM after 10 mins and irradiated with white light at the fluence rate of 50 mW/cm2 for 30 mins relative to control; type: functional; conditions: light or radiation study; how it was run: as §1
Escherichia coli [4] = assay: Logarithmic survival of Escherichia coli O4 at 0.01 uM after 10 mins and irradiated with white light at the fluence rate of 50 mW/cm2 for 30 mins relative to control; type: functional; conditions: O4, light or radiation study
How it was run: (§2)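 Strains grown aerobically at 37 °C on brain heart agar; stationary-phase cells washed twice in PBS and adjusted to OD650 ca. 0.7 (10^8 to 10^9 cells/mL). Cells incubated with photosensitizer at various concentrations for 10 min in the dark at room temperature, then irradiated with white light at 50 mW/cm² for 30 min. Survivors counted as cfu on BHA after 16–20 h at 37 °C, expressed relative to no-photosensitizer controls. Dark controls were run without irradiation.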

Escherichia coli [5] = assay: Logarithmic survival of Escherichia coli O4 at 0.1 uM after 10 mins and irradiated with white light at the fluence rate of 50 mW/cm2 for 30 mins relative to control; type: functional; conditions: O4, light or radiation study; how it was run: as §2
Escherichia coli [6] = assay: Logarithmic survival of Escherichia coli O4 at 0.25 uM after 10 mins and irradiated with white light at the fluence rate of 50 mW/cm2 for 30 mins relative to control; type: functional; conditions: O4, light or radiation study; how it was run: as §2
Escherichia coli [7] = assay: Logarithmic survival of Escherichia coli O4 at 0.5 uM after 10 mins and irradiated with white light at the fluence rate of 50 mW/cm2 for 30 mins relative to control; type: functional; conditions: O4, light or radiation study; how it was run: as §2
Escherichia coli [8] = assay: Logarithmic survival of Escherichia coli O4 at 10 uM after 10 mins and irradiated with white light at the fluence rate of 50 mW/cm2 for 30 mins relative to control; type: functional; conditions: O4, light or radiation study; how it was run: as §2
Staphylococcus aureus [9] = assay: Logarithmic survival of Staphylococcus aureus ATCC 25923 at 0.1 uM after 10 mins and irradiated with white light at the fluence rate of 50 mW/cm2 relative to control; type: functional; conditions: ATCC 25923, light or radiation study
How it was run: (§3)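 S. aureus ATCC 25923 or MRSA 110 (PBS-washed, 10^8 to 10^9 cells/mL) were incubated with 0.1 μM photosensitizer for 10 min in the dark at room temperature. They were then irradiated with white light at 50 mW/cm² for varying times up to 30 min. Survival was read as cfu on BHA and divided by cfu of controls without photosensitizer.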

Staphylococcus aureus [10] = assay: Logarithmic survival of Staphylococcus aureus ATCC 25923 at 0.1 uM after 10 mins and irradiated with white light at the fluence rate of 50 mW/cm2 for 2.5 mins relative to control; type: functional; conditions: ATCC 25923, light or radiation study; how it was run: as §3
Staphylococcus aureus [11] = assay: Logarithmic survival of Staphylococcus aureus ATCC 25923 at 0.1 uM after 10 mins and irradiated with white light at the fluence rate of 50 mW/cm2 for 15 mins relative to control; type: functional; conditions: ATCC 25923, light or radiation study; how it was run: as §3
Staphylococcus aureus [12] = assay: Logarithmic survival of Staphylococcus aureus ATCC 25923 at 0.1 uM after 10 mins and irradiated with white light at the fluence rate of 50 mW/cm2 for 20 mins relative to control; type: functional; conditions: ATCC 25923, light or radiation study; how it was run: as §3
Staphylococcus aureus [13] = assay: Logarithmic survival of methicillin-resistant Staphylococcus aureus 110 at 0.1 uM after 10 mins and irradiated with white light at the fluence rate of 50 mW/cm2 relative to control; type: functional; conditions: light or radiation study
Staphylococcus aureus [14] = assay: Logarithmic survival of methicillin-resistant Staphylococcus aureus 110 at 0.1 uM after 10 mins and irradiated with white light at the fluence rate of 50 mW/cm2 for 5 mins relative to control; type: functional; conditions: light or radiation study; how it was run: as §3
Staphylococcus aureus [15] = assay: Logarithmic survival of methicillin-resistant Staphylococcus aureus 110 at 0.1 uM after 10 mins and irradiated with white light at the fluence rate of 50 mW/cm2 for 10 mins relative to control; type: functional; conditions: light or radiation study; how it was run: as §3
Staphylococcus aureus [16] = assay: Logarithmic survival of methicillin-resistant Staphylococcus aureus 110 at 0.1 uM after 10 mins and irradiated with white light at the fluence rate of 50 mW/cm2 for 20 mins relative to control; type: functional; conditions: light or radiation study; how it was run: as §3
Staphylococcus aureus [17] = assay: Drug uptake per mg of protein in methicillin-resistant Staphylococcus aureus 110 at 5 uM after 10 mins; type: ADME, organism-based; conditions: in vivo
How it was run: (§4)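 Bacterial suspensions (10^8 to 10^9 cells/mL in PBS) were incubated with porphyrin for 10 min in the dark at room temperature, then centrifuged. The pellet was digested in 2% aqueous SDS. Porphyrin was quantified by spectrofluorimetry and cell protein by modified Lowry assay (BSA standard). Uptake is given as nmol per mg cell protein.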

Staphylococcus aureus [18] = assay: Drug uptake per mg of protein in methicillin-resistant Staphylococcus aureus 110 at 10 uM after 10 mins; type: ADME, organism-based; conditions: in vivo; how it was run: as §4
Escherichia coli [19] = assay: Drug uptake per mg of protein in Escherichia coli O4 at 5 uM after 10 mins; type: ADME, organism-based; conditions: in vivo; how it was run: as §4
Escherichia coli [20] = assay: Drug uptake per mg of protein in Escherichia coli O4 at 10 uM after 10 mins; type: ADME, organism-based; conditions: in vivo; how it was run: as §4
Staphylococcus aureus [21] = assay: Logarithmic survival of Staphylococcus aureus ATCC 25923 at 0.25 uM after 10 mins and irradiated with white light at the fluence rate of 50 mW/cm2 for 30 mins relative to control; type: functional; conditions: ATCC 25923, light or radiation study; how it was run: as §2
Staphylococcus aureus [22] = assay: Logarithmic survival of Staphylococcus aureus ATCC 25923 at 2.5 uM after 10 mins and irradiated with white light at the fluence rate of 50 mW/cm2 for 30 mins relative to control; type: functional; conditions: ATCC 25923, light or radiation study; how it was run: as §2
Staphylococcus aureus [23] = assay: Logarithmic survival of methicillin-resistant Staphylococcus aureus 110 at 0.25 uM after 10 mins and irradiated with white light at the fluence rate of 50 mW/cm2 for 30 mins relative to control; type: functional; conditions: light or radiation study; how it was run: as §1
Staphylococcus aureus [24] = assay: Logarithmic survival of methicillin-resistant Staphylococcus aureus 110 at 0.5 uM after 10 mins and irradiated with white light at the fluence rate of 50 mW/cm2 for 30 mins relative to control; type: functional; conditions: light or radiation study; how it was run: as §1
[25] = Photostability after irradiation with white light at the fluence rate of 50 mW/cm2 for 30 mins; type: ADME; conditions: read-out: Stability
Staphylococcus aureus [26] = assay: Antibacterial activity against methicillin-resistant Staphylococcus aureus 110 measured as 4 log decrease in survival; type: functional; how it was run: as §2
Staphylococcus aureus [27] = assay: Drug uptake per mg of protein in Staphylococcus aureus ATCC 25923 at 1 uM after 10 mins; type: ADME, organism-based; conditions: in vivo; how it was run: as §4
Staphylococcus aureus [28] = assay: Drug uptake per mg of protein in Staphylococcus aureus ATCC 25923 at 2.5 uM after 10 mins; type: ADME, organism-based; conditions: in vivo; how it was run: as §4
Staphylococcus aureus [29] = assay: Drug uptake per mg of protein in methicillin-resistant Staphylococcus aureus 110 at 0.5 uM after 10 mins; type: ADME, organism-based; conditions: in vivo; how it was run: as §4
Staphylococcus aureus [30] = assay: Drug uptake per mg of protein in methicillin-resistant Staphylococcus aureus 110 at 0.1 uM after 10 mins; type: ADME, organism-based; conditions: in vivo; how it was run: as §4

Row | Structure (SMILES) | survival at 1 µM (Staphylococcus aureus [1]) | survival at 2.5 µM (Staphylococcus aureus [2]) | survival at 5 µM (Staphylococcus aureus [3]) | survival at 0.01 µM (Escherichia coli [4]) | survival at 0.1 µM (Escherichia coli [5]) | survival at 0.25 µM (Escherichia coli [6]) | survival at 0.5 µM (Escherichia coli [7]) | survival at 10 µM (Escherichia coli [8]) | survival at 0.1 µM (Staphylococcus aureus [9]) | survival at 0.1 µM (Staphylococcus aureus [10]) | survival at 0.1 µM (Staphylococcus aureus [11]) | survival at 0.1 µM (Staphylococcus aureus [12]) | survival at 0.1 µM (Staphylococcus aureus [13]) | survival at 0.1 µM (Staphylococcus aureus [14]) | survival at 0.1 µM (Staphylococcus aureus [15]) | survival at 0.1 µM (Staphylococcus aureus [16]) | Drug uptake (Staphylococcus aureus [17]) [nmol/mg] | Drug uptake (Staphylococcus aureus [18]) [nmol/mg] | Drug uptake (Escherichia coli [19]) [nmol/mg] | Drug uptake (Escherichia coli [20]) [nmol/mg] | further results
1 | C[n+]1ccc(-c2c3nc(c(-c4cc[n+](C)cc4)c4ccc([nH]4)c(-c4cc[n+](C)cc4)c4nc(c(-c5ccc(C(=O)O)cc5)c5ccc2[nH]5)C=C4)C=C3)cc1.[I-].[I-].[I-] | -0.43 | -2.13 | -2.29 | 2 | 1.57 | 1.64 | 1.52 | -4.36 | 0.82 | 0.49 | -1.17 | -2.12 | 1.95 | 1.87 | 1.7 | 1.79 | 11.8 | 18 | 4.35 | 6.88 | survival at 0.25 µM (Staphylococcus aureus [21]): 1.56; survival at 2.5 µM (Staphylococcus aureus [22]): -2%; survival at 0.25 µM (Staphylococcus aureus [23]): 1.68%; survival at 0.5 µM (Staphylococcus aureus [24]): 1.33%; remaining at 0.5 h [25]: 67%; Activity (Staphylococcus aureus [26]): 2.5 µM; Drug uptake (Staphylococcus aureus [27]): 3.71 nmol/mg; Drug uptake (Staphylococcus aureus [28]): 7.77 nmol/mg; Drug uptake (Staphylococcus aureus [29]): 2.08 nmol/mg
2 | O=C(O)c1ccc(-c2c3nc(c(-c4ccncc4)c4ccc([nH]4)c(-c4ccncc4)c4nc(c(-c5ccncc5)c5ccc2[nH]5)C=C4)C=C3)cc1 [PORPHIRIN] | -2.27 | -3.11 | -3.07 | 2 | 2 | 1.7 | 1.46 | -4.06 | 1.91 | 0.22 | -2.48 | -3 | 1.89 | 1.61 | 0.98 | -0.6 | 143 | 342 | 85.6 | 163 | survival at 0.25 µM (Staphylococcus aureus [21]): -1.9; survival at 2.5 µM (Staphylococcus aureus [22]): -3.3%; survival at 0.25 µM (Staphylococcus aureus [23]): -1.39%; survival at 0.5 µM (Staphylococcus aureus [24]): -1.58%; remaining at 0.5 h [25]: 85%; Activity (Staphylococcus aureus [26]): 1 µM; Drug uptake (Staphylococcus aureus [27]): 7.7 nmol/mg; Drug uptake (Staphylococcus aureus [28]): 32.1 nmol/mg; Drug uptake (Staphylococcus aureus [30]): 1.5 nmol/mg; Drug uptake (Staphylococcus aureus [29]): 5.5 nmol/mg
